A short description of the series: Toxicity liver stage against HepG2, at 10uM. The format is cell-based. More on the design: test concentration 10 uM, cell line HepG2-A16-CD81EGFP. As to conditions: human, HepG2-A16-CD81EGFP cells; read-out: INHIBITION
In outline:
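Uninfected HepG2-A16-CD81EGFP cells, 3 × 10^3 per well, 1536-well, plated on prespotted compound at 10 μM final, parasite-free screening media added to match infected plates; puromycin 10 μM positive, DMSO 0.5% negative; run in parallel with 48 h PbLuc assay at 37 °C, 5% CO2; viability by CellTiter-Glo luminescence, normalized to controls.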
Turning to `COCC(=O)N[C@H](C)c1c(-c2ccc(OC)cc2)noc1C(=O)O`, the cytotoxicity at 10 µM was determined as 0.588%.

In the case of `CCOC(=O)[C@@H]1[C@@H](O)C(=O)N(C)C12CCN(C(=O)OC)CC2`, the cytotoxicity at 10 µM worked out at 1.97%.

Take `CCn1cc(-c2nn3c(C(F)(F)F)nnc3s2)cn1`: the cytotoxicity at 10 µM is -12.3%.

Regarding `CC1CCc2[nH]c(=O)c(C(=O)N3CCc4ccccc4C3)cc2C1` (stereo not drawn), the cytotoxicity at 10 µM was -6.77%.

On to `Cn1c(-c2cccs2)nn(CCNS(=O)(=O)c2ccccc2Cl)c1=O`, for which the cytotoxicity at 10 µM is -9.48%.

For `Cc1cccc(OC2CCN(C(=O)Cn3ccc4ccccc43)CC2)n1`, the cytotoxicity at 10 µM was found to be 1.53%.

On to `O=S(=O)(Nc1cnn(C2CCOCC2)c1)c1ccc(Br)cc1`, for which the cytotoxicity at 10 µM worked out at 5.05%.

In the case of `O=C(c1ccsc1)N1C[C@@H]2CCN(C(=O)c3cccc(F)c3)[C@@H]2C1`, the cytotoxicity at 10 µM came out at 1.47%.

For the compound `c1cncc(CN2CCC3(CCCN(c4nncs4)C3)C2)c1` (stereo not drawn), the cytotoxicity at 10 µM was -144%.

With `CC(C)CN1CCC2(CC(C(=O)NCc3cccnc3)=NO2)C1` (stereo not drawn), the cytotoxicity at 10 µM was -5.99%.

As for `Cn1ncc(C(=O)N2CCN(S(C)(=O)=O)CC2)c1Cl`, the cytotoxicity at 10 µM was 7.58%.

Regarding `COc1cc(-c2n[nH]c(CCN)n2)cc(OC)c1OC`, the cytotoxicity at 10 µM is -0.297%.

Take `Cc1nc(N2CCCC2)ncc1-c1cc(O)nc(N2CCCC2)n1`: the cytotoxicity at 10 µM is 6.79%.

With `CCOc1ccc(N2CCCN=C2NC(=O)c2ccccc2C)cc1`, the cytotoxicity at 10 µM was -6.69%.

As for `Cc1cc(Cc2ccccc2C)cc(C2CCCNC2)n1` (stereo not drawn), the cytotoxicity at 10 µM was -3.59%.

For the compound `CC(C)CC(NC(=O)c1cccs1)c1nc2cccnc2n1C` (stereo not drawn), the cytotoxicity at 10 µM was found to be 7.27%.

On to `Cc1nn(C)cc1NC(=O)CC1CCN(C(=O)Cc2ccccc2)CC1`, for which the cytotoxicity at 10 µM was found to be 1.96%.

As for `O=C1CCC[C@]2(CN(S(=O)(=O)C3CCCCC3)C[C@H]2c2cccnc2)N1`, the cytotoxicity at 10 µM is -12.4%.

With `Cc1cc(C)nc(N2CCOC(C)(C(=O)N(C)C)C2)n1` (stereo not drawn), the cytotoxicity at 10 µM is -3.04%.

Regarding `Cc1csc(C(Cc2ccsc2)NC(=O)C2CCN(S(C)(=O)=O)CC2)n1` (stereo not drawn), the cytotoxicity at 10 µM was -18%.

With `CN(C)CCOc1cc(NC(=O)COCC(F)(F)F)ccn1`, the cytotoxicity at 10 µM was -2.29%.

For `Cc1cccc(NCC(=O)NC2(C#N)CCCC2)c1C(=O)N1CCCC1`, the cytotoxicity at 10 µM was -0.69%.

For `CCc1nnsc1C(=O)NCCCC(CC)(CC)C1OCCO1`, the cytotoxicity at 10 µM came out at 5.95%.

Turning to `COc1c(Cl)cc(Cl)cc1CN1CCC(C(N)=O)C1` (stereo not drawn), the cytotoxicity at 10 µM amounted to 11.9%.

Turning to `CCN(CC1CCOC1)S(=O)(=O)Cc1ccccc1Cl` (stereo not drawn), the cytotoxicity at 10 µM is -0.768%.

On to `COc1cccc(CC(=O)NCCc2nnc3n2CCCCC3)c1`, for which the cytotoxicity at 10 µM was -18.4%.

With `CC(NC(=O)Nc1cccnc1N1CCOCC1)c1ccccn1` (stereo not drawn), the cytotoxicity at 10 µM is 0.456%.

For the compound `CC(C)CC(=O)N1CCC2(CC1)OCCO2`, the cytotoxicity at 10 µM amounted to 4.37%.

On to `O=C(Cc1cccnc1)NCCSc1ccccc1F`, for which the cytotoxicity at 10 µM is -6.45%.

Consider `CCOC(=O)C1CCN(Cc2c(O)ccc3oc4c(c23)CCCC4)CC1`, for which the cytotoxicity at 10 µM is -1.2%.

For the compound `NC(=O)CCCNC(=O)Cc1cccc(I)c1`, the cytotoxicity at 10 µM is -3.71%.

As for `C1CC(c2noc(C3CC3)n2)CN(CCOCC2CC2)C1` (stereo not drawn), the cytotoxicity at 10 µM was -8.91%.

Turning to `Cc1nc(C(=O)NCc2ccc(N3CCNC(=O)C3)c(F)c2)cs1`, the cytotoxicity at 10 µM was -0.0162%.

On to `CNC(=O)CS(=O)(=O)Cc1coc(-c2cccc(F)c2)n1`, for which the cytotoxicity at 10 µM was found to be 1.28%.

For the compound `OCC1(NCc2cnc(-c3ccsc3)s2)CCOCC1`, the cytotoxicity at 10 µM was -3.1%.

In the case of `O=C(c1cccc(F)c1Cl)N(CCO)CC1CC1`, the cytotoxicity at 10 µM came to 0.684%.

Consider `CN(Cc1nnc(C2CC2)n1C)C1CCN(CCc2ccncc2)C1` (stereo not drawn), for which the cytotoxicity at 10 µM was -4.56%.

As for `Cc1ccc(OCCC(=O)N(C)CCC#N)cc1C`, the cytotoxicity at 10 µM was determined as 6.5%.

Turning to `CNC(=O)c1cccc(CCNc2ccc(C#N)cn2)c1`, the cytotoxicity at 10 µM is -3.67%.

As to `COCc1csc(NC(=O)NCc2ccc(C)s2)n1`, the cytotoxicity at 10 µM amounted to 2.44%.

For `COc1ccc(F)cc1C[S+]([O-])CC(=O)NCc1ccccc1` (stereo not drawn), the cytotoxicity at 10 µM was -8.97%.

As for `O=C(c1cc[nH]c(=O)c1)N1CCn2c(nnc2-c2ccccc2)C1`, the cytotoxicity at 10 µM is -4.71%.

Take `O=C(Nc1ccccc1-c1cccs1)N1CCOCC1`: the cytotoxicity at 10 µM is -5.01%.

Turning to `CC(C)(CCS(C)(=O)=O)CNC(=O)NC1CCCCC1(C)C` (stereo not drawn), the cytotoxicity at 10 µM was 11.3%.

As for `COCCOc1ccc(CNc2nc3ccccc3o2)cn1`, the cytotoxicity at 10 µM was 7.45%.

Consider `O=C(NCC(CO)Cc1ccc(Cl)cc1)c1ccncc1F` (stereo not drawn), for which the cytotoxicity at 10 µM is -4.84%.

As for `O=S(=O)(Cc1ccc(F)c(Cl)c1)NCCOc1cccnc1`, the cytotoxicity at 10 µM is -49.9%.

As for `Cc1cc(C)c(CNC(=O)NCc2nnc3n2CCCC3)c(=O)[nH]1`, the cytotoxicity at 10 µM is -5.34%.

As for `CC(C)CNC(=O)CCN1C(=O)CCc2cc(F)ccc21`, the cytotoxicity at 10 µM was determined as 8.17%.

For `O=S(=O)(Cc1ccc(F)c(Cl)c1)NC(CO)c1ccco1` (stereo not drawn), the cytotoxicity at 10 µM is -3.49%.

Take `CCSCCC(=O)Nc1ncn(Cc2cccnc2)n1`: the cytotoxicity at 10 µM was 25.1%.

With `COc1cccc(S(=O)(=O)CCN2CCCCC2)c1`, the cytotoxicity at 10 µM was 2.37%.

Consider `CCCc1noc(CCC(=O)NC(C)c2nnc3n2CCCCC3)n1` (stereo not drawn), for which the cytotoxicity at 10 µM is 4.05%.

Consider `Cc1ccc(CC(=O)NC(C)C(=O)N2CCS(=O)(=O)CC2)cc1` (stereo not drawn), for which the cytotoxicity at 10 µM amounted to 1.73%.

With `Cc1ccn(-c2ccccc2NCc2cccnc2C)n1`, the cytotoxicity at 10 µM was 1.34%.

As to `Cc1csc(CNC(=O)NC2CCN(c3ncccn3)CC2)n1`, the cytotoxicity at 10 µM was -10.6%.

On to `Cc1nc(CC(=O)N2CCCN(c3ccc(C#N)cc3)CC2)cs1`, for which the cytotoxicity at 10 µM was found to be 2.37%.

For `COCC(=O)N(C)Cc1ccc(Cl)c(Cl)c1`, the cytotoxicity at 10 µM is -5.13%.

Take `Cc1cnn(C2CCCN(C(=O)c3cc(C)sc3C)C2)c1` (stereo not drawn): the cytotoxicity at 10 µM is -1.4%.

On to `O=C(C1CCC1)N1CCCC1c1nnc2n1CCCCC2` (stereo not drawn), for which the cytotoxicity at 10 µM stood at 1.26%.

Consider `CS(=O)(=O)N1CCO[C@@H]2CN(C(=O)N3CCOCC3)CC[C@@H]2C1`, for which the cytotoxicity at 10 µM is -105%.

As to `O=C1CCC(C(=O)N2CCOC(Cc3ccc(F)cc3)C2)=NN1` (stereo not drawn), the cytotoxicity at 10 µM is -6.26%.

Consider `CCn1ncnc1CN1CCC(CNC(=O)c2cccnc2O)C1` (stereo not drawn), for which the cytotoxicity at 10 µM turned out to be 7.06%.

In the case of `CC(C)(C)c1cc(=O)[nH]c(-c2ccccc2CN2CCC[C@@H](O)C2)n1`, the cytotoxicity at 10 µM was -43.3%.

Take `Cc1cccc(C(Nc2nccc(-c3ccc(C)nc3C)n2)C2CC2)n1` (stereo not drawn): the cytotoxicity at 10 µM amounted to 0.74%.

As to `CN1C(=O)CC(C(=O)O)C12CCN(c1ccc3c(n1)CCCC3)CC2` (stereo not drawn), the cytotoxicity at 10 µM was found to be 2.78%.

As for `CCC1CN(Cc2nnc(C(C)C)o2)CCC(=O)N1Cc1ccccc1` (stereo not drawn), the cytotoxicity at 10 µM stood at 3.33%.

On to `CCCSc1nc(O)c(CC)c(=O)n1-c1ccccc1`, for which the cytotoxicity at 10 µM was 2.77%.

For `CCCN1CC2(CCN(c3cc(C4CC4)ncn3)CC2)CC1C(=O)O` (stereo not drawn), the cytotoxicity at 10 µM was -9.88%.

As to `COc1cccc(C2CCCN2C(=O)CC2=CSC3=NCCCN23)c1` (stereo not drawn), the cytotoxicity at 10 µM is -0.277%.

On to `Cc1ccc(O)c(-c2cc(NCCO)nc3[nH]ccc23)c1`, for which the cytotoxicity at 10 µM came to 14.1%.

In the case of `COCc1ccc(C(=O)N2CCC(Oc3ccccc3)(C(=O)O)CC2)o1`, the cytotoxicity at 10 µM came to 0.871%.

Regarding `CCCN1CC2(CCN(C)CC2)CC1C(=O)NCCn1ccc(C)n1` (stereo not drawn), the cytotoxicity at 10 µM was -5.64%.

For the compound `COCc1cc(CN(C)C(=O)c2c[nH]nc2-c2cccc(F)c2)n[nH]1`, the cytotoxicity at 10 µM was found to be 0.445%.

Consider `O=C(O)c1ccnc(-c2ccnc(NCCc3cscn3)n2)c1`, for which the cytotoxicity at 10 µM was 0.852%.

For the compound `COc1cc(N2CCC(c3nccn3CCCN(C)C)CC2)nc(N)n1`, the cytotoxicity at 10 µM was -7.41%.

Regarding `CCc1cnc(C)nc1NC(CC)c1ncnn1CC` (stereo not drawn), the cytotoxicity at 10 µM was -10.2%.

Regarding `COCCNS(=O)(=O)c1ccc2c(c1)CCN(C(=O)c1cncn1C)C2`, the cytotoxicity at 10 µM was found to be 9.65%.

On to `N#Cc1ccc(C2CC(=O)Nc3c2cnn3C2CCCC2)cc1` (stereo not drawn), for which the cytotoxicity at 10 µM came out at 13.2%.

`N#Cc1cccc(CN2CCCC2Cn2cccn2)c1` (stereo not drawn): the cytotoxicity at 10 µM is -2.78%.

As to `Cc1ccc(C(O)CNC(=O)Nc2cc(C)nn2C)cc1` (stereo not drawn), the cytotoxicity at 10 µM is -13.3%.

Regarding `Cc1ccc(CN(C)C(=O)c2scnc2C)cc1`, the cytotoxicity at 10 µM was -6.8%.

In the case of `O=C(N1CCOCC1)N1CCN(CC(O)c2ccc(F)cc2)CC1` (stereo not drawn), the cytotoxicity at 10 µM was -2.42%.

Turning to `Cc1cc(CN(C)C(=O)c2ccc(Cl)c(N3CCCC3=O)c2)no1`, the cytotoxicity at 10 µM is -14.5%.

`CCOc1ccnc(N2CCN(C(=O)c3cn[nH]c3C)CC2)n1`: the cytotoxicity at 10 µM was found to be 3.54%.

On to `CC(NC(=O)NCCCO)c1ccc2c(c1)NC(=O)CO2` (stereo not drawn), for which the cytotoxicity at 10 µM was -3.05%.

With `Cc1ccc(-c2noc(CN3CCc4nn(C)c(=O)cc4C3)n2)cc1`, the cytotoxicity at 10 µM is -8.78%.

In the case of `CCN(Cc1ccco1)C(=O)Nc1cc(C(F)(F)F)c[nH]c1=O`, the cytotoxicity at 10 µM was -2.6%.

Turning to `NC(=O)Cn1cc(NC(=O)N2CCCC2)cn1`, the cytotoxicity at 10 µM was -8.67%.

As to `CCC(CO)NCc1ccc(-c2ccc(Br)cc2)o1` (stereo not drawn), the cytotoxicity at 10 µM was -5%.

Consider `O=C(NC1CCCC1)c1ccnc(C2CCNCC2)c1`, for which the cytotoxicity at 10 µM was -11.3%.

`Cc1ccc(CN(CCCN2CCOCC2)Cc2cnc(C)n2C)o1`: the cytotoxicity at 10 µM is -24%.

In the case of `CCc1ccc(CN2CC[C@H]3C[C@H](c4nnc(C)[nH]4)O[C@@H]3C2)o1`, the cytotoxicity at 10 µM was -8.51%.

In the case of `c1cnc(NCc2nnn3c2CN(Cc2ccco2)CCC3)nc1`, the cytotoxicity at 10 µM came to 9.08%.

With `C1CC(CO[C@@H]2CC[C@H]3[C@H]2OCCN3CC2CC2)CCO1`, the cytotoxicity at 10 µM was 11.4%.

`Cc1ccc(CN2CC(C(=O)N3CCCC3)C3(CCOCC3)C2)s1` (stereo not drawn): the cytotoxicity at 10 µM is -0.152%.

As to `CCOC1CC2(CCN(Cc3nccn3C)CC2)C1`, the cytotoxicity at 10 µM is -144%.

Consider `CO[C@H]1CCN(Cc2ccccn2)[C@@H]2CN(Cc3ccco3)C[C@H]12`, for which the cytotoxicity at 10 µM is -7.76%.
